# Screening data as filed in PubChem.
# A selection: hits, their analogues and other compounds. The true share with any hit is near 3.6%.
# VIM-2 inh: inhibitors of Pseudomonas aeruginosa VIM-2 metallo-beta-lactamase | purified VIM-2, nitrocefin hydrolysis, epi-absorbance fluorescence | inhibition, % at 5.6 µM | hit rate 0.89% among 290,000;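 active = inhibition above the mean of all tested compounds plus 3 SD, cutoff set per screening run, cut at about 7.5% in these data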;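 note: red hydrolysis product quenches plate fluorescence so inhibitors raise well fluorescence; 0% = enzyme with DMSO and 100% = DMSO without enzyme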
# pPAFAH FP inh: inhibitors of human plasma PAF acetylhydrolase (pPAFAH) | recombinant pPAFAH, FP-rhodamine probe fluorescence polarization | inhibition, % at 3.39 µM | Q13093 | hit rate 1.5% among 330,000;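 active = inhibition above the mean inhibition across the screen plus 3 SD, cut at about 25% in these data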;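 note: inhibitors block binding of the rhodamine activity-based probe so polarization drops; 0% = enzyme with DMSO and 100% = wells lacking pPAFAH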
# Target sequence (Q13093 whole entry, looked up): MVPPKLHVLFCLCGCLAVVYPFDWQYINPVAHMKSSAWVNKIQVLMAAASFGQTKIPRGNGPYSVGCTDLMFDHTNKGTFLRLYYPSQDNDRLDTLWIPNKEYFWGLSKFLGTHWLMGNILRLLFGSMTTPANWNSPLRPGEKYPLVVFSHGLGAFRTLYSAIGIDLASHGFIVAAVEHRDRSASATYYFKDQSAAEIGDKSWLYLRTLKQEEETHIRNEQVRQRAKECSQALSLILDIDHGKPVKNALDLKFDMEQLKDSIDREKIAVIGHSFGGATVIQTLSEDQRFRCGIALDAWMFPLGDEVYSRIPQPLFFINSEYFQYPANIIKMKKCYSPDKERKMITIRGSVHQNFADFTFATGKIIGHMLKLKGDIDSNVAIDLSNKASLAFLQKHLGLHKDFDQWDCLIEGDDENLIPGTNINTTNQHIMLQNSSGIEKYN
# PAFAH1B3 FP inh: inhibitors of human PAFAH1B3; inhibition, % at 3.39 µM; hit rate 0.28% among 340,000; Q15102; recombinant PAFAH1B3, FP-rhodamine probe, fluorescence polarization; AID 492972;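 active = inhibition above the screen-wide average of all tested compounds plus 3 SD, cut at about 25% in these data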;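 note: 0% = enzyme with DMSO only and 100% = wells lacking PAFAH1B3 protein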
# PAFAH1B2 FP inh: PAFAH1B2 (human) inhibition. hit rate 1.2% among 340,000. inhibition, % at 3.39 µM. P68402. AID 492953. recombinant PAFAH1B2, FP-rhodamine activity probe, fluorescence polarization;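 active = inhibition above the mean of all tested compounds plus 3 SD, cut at about 24% in these data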;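 note: 0% = enzyme with DMSO and 100% = wells lacking PAFAH1B2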
# IMP-1 inhibitor: blocks Pseudomonas aeruginosa IMP-1 metallo-beta-lactamase | purified IMP-1, nitrocefin hydrolysis, epi-absorbance fluorescence | inhibition, % at 5.6 µM | hit rate 0.45% among 290,000;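 active = inhibition above the mean plus 3 SD of all compounds in the same screening run, cut at about 4.5% in these data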;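 note: 0% = IMP-1 with DMSO and 100% = DMSO wells lacking enzyme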
#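 System: Purified IMP-1 | Read-out basis: Percent enzyme inhibition | Controls: IMP-1 with DMSO as 0%, enzyme-free DMSO as 100% | Replicates: One well per compound | Doses: 5.6 µM nominal single concentration | Detection: Epi-absorbance fluorescence, 480 nm excitation, 530 nm emission | Incubation: 25 °C, 15 min preincubation, 25 min reaction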
# PAFAH2 FP inh: PAFAH2 (human) inhibition; hit rate 0.99% among 340,000; AID 492956; recombinant PAFAH2, FP-rhodamine activity probe, fluorescence polarization; inhibition, % at 3.39 µM;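 active = inhibition above the mean over all tested compounds plus 3 SD, cut at about 30% in these data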;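 note: inhibitors block probe labeling of enzyme so polarization drops; 0% = enzyme with DMSO and 100% = wells lacking PAFAH2 protein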
# * = called active by the depositor; nt = no result given.
SMILES,VIM-2 inh,pPAFAH FP inh,PAFAH1B3 FP inh,PAFAH1B2 FP inh,IMP-1 inhibitor,PAFAH2 FP inh
CCOc1cc(N(CC)CC)ccc1/C=C(/C#N)c1nc2ccccc2[nH]1,-3,27*,15,13,-2,14
O=C(O)c1cc(-c2ccc(Cl)c(Cl)c2)n(-c2ccccc2)n1,0,6,1,29*,-3,-2
CC1(C)CC2CC(C)(CN2S(=O)(=O)c2cccc(C(N)=O)c2)C1 (configuration not stated),nt,0,5,29*,nt,-2
CN(c1ccccc1)c1cc(Br)nc(Br)c1,nt,-2,12,6,nt,2
O=C(COC(=O)C12CC3CC(CC(C3)C1)C2)Nc1ccc([N+](=O)[O-])cc1Cl,-2,2,4,5,-2,5
O=C(O)c1ccccc1NS(=O)(=O)c1ccc2ccccc2c1,0,-7,-5,14,2,1
O=C(COc1ccc2c3c(c(=O)oc2c1)CCCC3)NCCN1CCOCC1,12*,0,0,-2,-2,9
Cc1cc(C)c2nc(NNC(=O)c3ccc(S(=O)(=O)N4CCCC(C)C4)cc3)sc2c1 (configuration not stated),-6,29*,6,3,-3,-2
COc1ccc(CCn2c(=N)c(C(=O)NC3CCCC3)cc3c(=O)n4ccccc4nc32)cc1OC,10*,1,6,-1,-2,0
CCOC(=O)C1=C(C)Nc2sc(C(=O)c3ccc(OC)cc3)c(N)c2C1c1ccc(C(=O)OC)cc1 (configuration not stated),11*,-9,5,-3,-3,-14
CC(/C=N/NC(=O)CSc1nnc(SCc2ccccc2)s1)=C\c1ccco1,-4,27*,9,0,-3,7
CCCCn1c(N)c(N(CCC(C)C)C(=O)C2CC(=O)N(c3ccc(OC)cc3OC)C2)c(=O)[nH]c1=O (configuration not stated),nt,1,-1,0,nt,2
CCN(C(=O)COC(=O)CCOc1cc(C)ccc1C)c1c(N)n(Cc2ccccc2)c(=O)[nH]c1=O,nt,nt,6,-1,nt,7
C(=N\N(c1ccccc1)c1ccccc1)/c1ccccn1,-4,4,4,2,-5,0
C1CCCCCC2(CCCCC1)OCC(CN1CCOCC1)O2 (configuration not stated),-2,4,6,26*,-2,9
COCCNc1nc(-c2cc(C(=O)Nc3ccccc3)on2)cc(C(C)C)n1,nt,1,nt,nt,nt,nt
COc1cc(CNC(=O)CCCC/C=C/C(C)C)ccc1O,nt,25*,5,3,nt,-2
Fc1cccc(/C=N/Nc2nncc3ccccc23)c1,-4,-1,5,2,-2,-1
Cc1ccc(SSc2cc(C)ccc2N)c(N)c1,nt,4,-3,11,nt,11
Cc1ccc(/C(N)=N/OC(=O)CCC2CCCC2)cc1,-3,-2,5,7,-3,6
O=C(c1ccco1)N(c1ccccn1)c1ccccn1,-1,-8,5,1,-2,-6
Cc1ccc(CN=C2NC(=O)C(CC(=O)NCCc3ccccc3)S2)cc1 (configuration not stated),-1,11,-1,42*,-4,0
N#Cc1c(SCc2c(Cl)cccc2Cl)nc(N)[nH]c1=S,nt,7,3,5,nt,9
COc1ccc(/C=C2\CCc3c2nc2ccccc2c3C(=O)O)cc1OC,-1,11,4,3,2,1
CCC1CCCCN1CCCNC(=O)c1c(O)nc2c(C)cccn2c1=O (configuration not stated),9.6*,2,-1,2,-1,2
O=c1/c(=C\c2cc([N+](=O)[O-])cc([N+](=O)[O-])c2O)sc2nc3ccccc3n12,-3,26*,1,4,-2,14
CCCn1c(-c2ccc(F)cc2)n[nH]c1=S,10*,-3,8,20,-4,-1
COc1ccc2[nH]c3c(N4CCc5ccccc5C4)ncnc3c2c1,-3,33*,15,10,-3,10
COc1ccc(/C=C2\SC(=S)N(CCC(=O)NC3C=CS(=O)(=O)C3)C2=O)cc1 (configuration not stated),-4,3,-2,-5,12*,-1
